What was measured:
[1] = molecular target: T1, Disintegrin and metalloproteinase domain-containing protein 17 (Homo sapiens, UniProt P78536); experiment: Inhibition of ADAM-17 in human SKOV3 cells transfected with luciferase gene assessed as inhibition of pervanadate-induced sALCAM release incubated for 30 mins prior to pervanadate induction measured after 90 mins by ELISA; type: cell-based, SK-OV-3
A2780 = experiment: Cytotoxicity against human A2780 cells assessed as cell viability at 0.01 to 10 uM after 24 to 72 hrs by MTT assay; type: cell-based; conditions: a2780, 10 µM
[2] = Cytotoxicity against human A2774 cells assessed as cell viability at 0.01 to 10 uM after 24 to 72 hrs by MTT assay; type: cell-based; conditions: a2774, 10 µM
SK-OV-3 = experiment: Cytotoxicity against human SKOV3 cells transfected with luciferase gene assessed as cell viability at 0.01 to 10 uM after 24 to 72 hrs by MTT assay; type: cell-based; conditions: sk-ov-3, 10 µM
[3] = molecular target: T1, Disintegrin and metalloproteinase domain-containing protein 17; experiment: Inhibition of ADAM-17 in human A2780 cells assessed as inhibition of EGF-induced sALCAM release incubated for 30 mins prior to EGF induction measured after 18 hrs by ELISA; type: cell-based
[4] = molecular target: T1, Disintegrin and metalloproteinase domain-containing protein 17; experiment: Inhibition of ADAM-17 in human A2780 cells assessed as inhibition of pervanadate-induced sALCAM release incubated for 30 mins prior to pervanadate induction measured after 90 mins by ELISA; type: cell-based
[5] = molecular target: T1, Disintegrin and metalloproteinase domain-containing protein 17; experiment: Inhibition of ADAM-17 in human SKOV3 cells transfected with luciferase gene assessed as inhibition of EGF-induced sALCAM release incubated for 30 mins prior to EGF induction measured after 18 hrs by ELISA; type: cell-based, SK-OV-3
[6] = molecular target: T1, Disintegrin and metalloproteinase domain-containing protein 17; experiment: Inhibition of ADAM-17 in human A2774 cells assessed as inhibition of pervanadate-induced sALCAM release incubated for 30 mins prior to pervanadate induction measured after 90 mins by ELISA; type: cell-based
[7] = molecular target: Matrix metalloproteinase-9 (Homo sapiens, UniProt P14780); experiment: Inhibition of recombinant human MMP-9 using Mca-Lys-Pro-Leu-Gly-Leu-Dap(Dnp)-Ala-Arg-NH2 as substrate incubated for 4 hrs measured every 15 secs for 20 mins by fluorimetric assay
Chain of Matrix metalloproteinase-9 (P14780 whole entry): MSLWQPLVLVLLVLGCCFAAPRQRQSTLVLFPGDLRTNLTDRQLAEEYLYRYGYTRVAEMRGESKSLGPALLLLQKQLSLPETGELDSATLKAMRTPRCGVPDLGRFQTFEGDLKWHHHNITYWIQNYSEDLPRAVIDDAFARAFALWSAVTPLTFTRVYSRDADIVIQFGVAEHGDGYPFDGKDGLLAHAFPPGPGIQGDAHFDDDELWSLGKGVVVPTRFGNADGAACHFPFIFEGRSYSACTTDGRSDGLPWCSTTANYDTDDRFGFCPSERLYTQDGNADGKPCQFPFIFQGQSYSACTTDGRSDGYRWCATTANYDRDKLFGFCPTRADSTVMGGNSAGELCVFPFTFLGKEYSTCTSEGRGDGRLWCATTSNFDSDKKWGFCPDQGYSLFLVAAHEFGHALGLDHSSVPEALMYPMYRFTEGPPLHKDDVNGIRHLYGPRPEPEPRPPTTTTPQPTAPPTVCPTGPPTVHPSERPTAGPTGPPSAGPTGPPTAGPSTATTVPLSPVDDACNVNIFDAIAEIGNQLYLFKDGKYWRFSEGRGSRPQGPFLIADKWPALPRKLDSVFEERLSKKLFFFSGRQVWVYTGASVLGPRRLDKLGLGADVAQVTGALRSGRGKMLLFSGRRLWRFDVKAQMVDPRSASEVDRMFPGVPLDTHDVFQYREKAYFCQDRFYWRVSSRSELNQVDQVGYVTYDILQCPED
In short: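 Pro-MMP-9 was activated with 1 mM APMA for 1 h at 37 °C and used at 1.3 nM final. Inhibitor was incubated with enzyme for 4 h at 25 °C in Tris 50 mM pH 7.5, NaCl 150 mM, CaCl2 10 mM, 0.05% Brij-35, 1% DMSO. Substrate was at 2 µM final, ex 325/em 400 nm, in duplicate. IC50 was obtained from vi/vo = 1/(1+[I]/IC50).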

[8] = molecular target: T1, Disintegrin and metalloproteinase domain-containing protein 17; experiment: Inhibition of recombinant human ADAM-17 using Mca-Lys-Pro-Leu-Gly-Leu-Dap(Dnp)-Ala-Arg-NH2 as substrate incubated for 30 mins measured every 15 secs for 20 mins by fluorimetric assay
In short: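 Enzyme at 5 nM final was preincubated with inhibitor for 30 min at 37 °C in Tris 25 mM pH 9, ZnCl2 25 µM, 0.005% Brij-35. Substrate was at 2 µM final. Fluorescence increase (ex 325/em 400 nm) gave initial rates, in duplicate. IC50 was derived from vi/vo = 1/(1+[I]/IC50).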

[9] = molecular target: Matrix metalloproteinase-14 (Homo sapiens, UniProt P50281); experiment: Inhibition of recombinant human MMP-14 catalytic domain using Mca-Lys-Pro-Leu-Gly-Leu-Dap(Dnp)-Ala-Arg-NH2 as substrate incubated for 4 hrs measured every 15 secs for 20 mins by fluorimetric assay
In short: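 MMP-14 catalytic domain was used at 1.0 nM final with no activation step. It was incubated with inhibitor for 4 h at 25 °C in Tris 50 mM pH 7.5 buffer with NaCl 150 mM, CaCl2 10 mM, 0.05% Brij-35 and 1% DMSO. Substrate was at 2 µM final, ex 325/em 400 nm, duplicate wells. IC50 was fitted by vi/vo = 1/(1+[I]/IC50).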

[10] = molecular target: 72 kDa type IV collagenase (Homo sapiens, UniProt P08253); experiment: Inhibition of recombinant human MMP-2 using Mca-Lys-Pro-Leu-Gly-Leu-Dap(Dnp)-Ala-Arg-NH2 as substrate incubated for 4 hrs measured every 15 secs for 20 mins by fluorimetric assay
Chain of 72 kDa type IV collagenase (P08253 whole entry): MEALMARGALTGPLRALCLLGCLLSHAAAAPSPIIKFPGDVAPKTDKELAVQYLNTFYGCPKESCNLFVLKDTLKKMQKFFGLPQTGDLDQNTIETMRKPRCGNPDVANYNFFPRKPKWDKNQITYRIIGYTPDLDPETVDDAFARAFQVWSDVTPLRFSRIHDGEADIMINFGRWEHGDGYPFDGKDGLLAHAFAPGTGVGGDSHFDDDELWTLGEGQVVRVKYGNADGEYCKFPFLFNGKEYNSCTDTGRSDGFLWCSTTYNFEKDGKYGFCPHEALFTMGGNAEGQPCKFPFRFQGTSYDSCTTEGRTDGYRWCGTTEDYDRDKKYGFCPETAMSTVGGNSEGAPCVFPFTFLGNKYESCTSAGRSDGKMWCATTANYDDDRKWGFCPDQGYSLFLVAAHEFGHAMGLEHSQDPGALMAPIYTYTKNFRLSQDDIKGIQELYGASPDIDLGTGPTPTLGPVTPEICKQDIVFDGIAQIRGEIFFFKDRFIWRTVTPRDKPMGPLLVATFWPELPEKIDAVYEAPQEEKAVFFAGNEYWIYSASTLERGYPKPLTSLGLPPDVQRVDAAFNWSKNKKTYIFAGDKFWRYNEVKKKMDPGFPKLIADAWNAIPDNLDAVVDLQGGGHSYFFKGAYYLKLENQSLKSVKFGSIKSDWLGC
In short: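 Pro-MMP-2 was activated with 2 mM APMA for 1 h at 37 °C and used at 0.56 nM final. It was preincubated with inhibitor for 4 h at 25 °C in Tris 50 mM pH 7.5 buffer containing NaCl, CaCl2, Brij-35 and 1% DMSO. Substrate was at 2 µM final, ex 325/em 400 nm, run in duplicate. IC50 was taken from initial-velocity ratios, vi/vo = 1/(1+[I]/IC50).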

Interstitial collagenase = molecular target: T2, Interstitial collagenase (Homo sapiens, UniProt P03956); experiment: Inhibition of recombinant human MMP-1 using Mca-Lys-Pro-Leu-Gly-Leu-Dap(Dnp)-Ala-Arg-NH2 as substrate incubated for 4 hrs measured every 15 secs for 20 mins by fluorimetric assay
T2 sequence (P03956 whole entry): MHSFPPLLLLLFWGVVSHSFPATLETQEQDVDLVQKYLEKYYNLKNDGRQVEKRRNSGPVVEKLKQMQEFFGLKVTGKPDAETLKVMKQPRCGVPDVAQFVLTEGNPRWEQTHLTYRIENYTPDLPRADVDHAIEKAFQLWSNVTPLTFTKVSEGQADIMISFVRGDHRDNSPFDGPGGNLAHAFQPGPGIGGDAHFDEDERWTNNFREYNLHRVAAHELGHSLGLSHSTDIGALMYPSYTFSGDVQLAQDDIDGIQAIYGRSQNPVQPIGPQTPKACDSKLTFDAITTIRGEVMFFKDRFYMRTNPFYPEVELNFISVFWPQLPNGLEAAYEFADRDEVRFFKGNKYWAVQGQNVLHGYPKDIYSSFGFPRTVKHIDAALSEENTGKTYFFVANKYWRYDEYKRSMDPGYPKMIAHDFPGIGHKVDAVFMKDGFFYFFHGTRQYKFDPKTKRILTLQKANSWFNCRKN
In short: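 Pro-MMP-1 was activated with 2 mM APMA for 2 h at 37 °C. Enzyme (2.0 nM final) was incubated with inhibitor in Tris 50 mM pH 7.5, NaCl 150 mM, CaCl2 10 mM, 0.05% Brij-35, 1% DMSO for 4 h at 25 °C. Substrate was added at 2 µM final. Fluorescence (ex 325/em 400 nm) was read for initial rates, in duplicate. IC50 came from vi/vo = 1/(1+[I]/IC50).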

T1 sequence (P78536 whole entry, the tested form may be a part): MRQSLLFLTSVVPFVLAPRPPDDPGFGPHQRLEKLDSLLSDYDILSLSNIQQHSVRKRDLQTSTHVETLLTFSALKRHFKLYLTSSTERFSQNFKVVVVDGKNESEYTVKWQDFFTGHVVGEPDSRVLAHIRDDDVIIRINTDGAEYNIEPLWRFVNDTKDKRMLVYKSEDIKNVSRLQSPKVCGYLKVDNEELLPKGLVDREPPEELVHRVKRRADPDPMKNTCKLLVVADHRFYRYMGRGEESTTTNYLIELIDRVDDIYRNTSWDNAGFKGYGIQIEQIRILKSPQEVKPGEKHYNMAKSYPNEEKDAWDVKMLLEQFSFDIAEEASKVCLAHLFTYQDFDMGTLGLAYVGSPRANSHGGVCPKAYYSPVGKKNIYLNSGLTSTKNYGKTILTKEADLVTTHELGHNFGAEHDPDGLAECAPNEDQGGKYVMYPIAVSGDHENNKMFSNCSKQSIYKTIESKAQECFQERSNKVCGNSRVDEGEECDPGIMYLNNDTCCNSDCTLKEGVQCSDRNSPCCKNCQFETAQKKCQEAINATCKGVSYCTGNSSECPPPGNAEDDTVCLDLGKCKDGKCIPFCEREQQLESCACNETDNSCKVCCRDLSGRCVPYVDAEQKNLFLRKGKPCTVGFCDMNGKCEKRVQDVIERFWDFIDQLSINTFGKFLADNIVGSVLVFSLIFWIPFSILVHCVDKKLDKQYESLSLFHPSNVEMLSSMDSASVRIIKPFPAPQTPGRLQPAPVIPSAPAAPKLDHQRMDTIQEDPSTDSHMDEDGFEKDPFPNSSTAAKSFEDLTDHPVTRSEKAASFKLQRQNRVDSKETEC

SMILES | IC50 [1] | IC50 [3] | IC50 [4] | IC50 [5] | IC50 [6] | IC50 [7] | IC50 [8] | IC50 [9] | IC50 [10] | IC50 (Interstitial collagenase) | Activity (A2780) | Activity [2] | Activity (SK-OV-3)
CC#CCOc1ccc(S(=O)(=O)N[C@H](CCNC(=O)OCc2ccccc2)C(=O)NO)cc1 | 14 nM | 1440 nM | < 10 nM | 966 nM | 26 nM | – | – | – | – | – | Non-toxic | Non-toxic | Non-toxic
O=C(CNS(=O)(=O)c1ccc(OCc2ccccc2)cc1)NO | – | – | – | – | – | 96 nM | 590 nM | – | – | – | – | – | –
O=C(CNS(=O)(=O)c1ccc(OCc2cccc(Br)c2)cc1)NO | – | – | – | – | – | 60 nM | 104 nM | 1600 nM | 15 nM | > 500000 nM | – | – | –
O=C(CNS(=O)(=O)c1ccc(OCc2cccc(OC(F)(F)F)c2)cc1)NO | – | – | – | – | – | 76 nM | 280 nM | 2900 nM | 20 nM | > 500000 nM | – | – | –
O=C(CNS(=O)(=O)c1ccc(OCc2cccc3cccnc23)cc1)NO | – | – | – | – | – | 29000 nM | 650 nM | 120000 nM | 670 nM | 620000 nM | – | – | –
CN(CC(=O)NO)S(=O)(=O)c1ccc(OCc2cc(Br)cc(Br)c2)cc1 | – | – | – | – | – | – | 160 nM | 123000 nM | 1870 nM | > 200000 nM | – | – | –

Further molecules by falling IC50 [8], results first:

IC50 [1] | IC50 [3] | IC50 [4] | IC50 [5] | IC50 [6] | IC50 [7] | IC50 [8] | IC50 [9] | IC50 [10] | IC50 (Interstitial collagenase) | SMILES | Activity (A2780) | Activity [2] | Activity (SK-OV-3)
– | – | – | – | – | 330 nM | 82 nM | 890 nM | 18 nM | 181000 nM | O=C(CNS(=O)(=O)c1ccc(OCc2cc(F)cc(F)c2)cc1)NO | – | – | –
– | – | – | – | – | 920 nM | 76 nM | 1700 nM | 41 nM | 100000 nM | O=C(CNS(=O)(=O)c1ccc(OCc2cccc(-c3ccccc3)c2)cc1)NO | – | – | –
– | – | – | – | – | 110 nM | 71 nM | 940 nM | 7.8 nM | 61000 nM | O=C(CNS(=O)(=O)c1ccc(OCc2cccc(F)c2)cc1)NO | – | – | –

Source: ChEMBL document CHEMBL2429772, “Selective arylsulfonamide inhibitors of ADAM-17: hit optimization and activity in ovarian cancer cell models” (J Med Chem, 2013)
